Only some compounds are listed: those with a hit (about 1.9% of all), similar ones and a draw of the others.
procasp3 activ: activates human procaspase-3. recombinant procaspase-3 D3A, Ac-DEVD-pNA absorbance 405 nm. activation, % at 8.5 µM. P42574. 0.11% of 330,000 active. AID 463141;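 active = activation above the mean of all tested compounds plus 3 SD, cut at about 21% in these data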
Target sequence (P42574 whole entry D9A/D28A/D175A): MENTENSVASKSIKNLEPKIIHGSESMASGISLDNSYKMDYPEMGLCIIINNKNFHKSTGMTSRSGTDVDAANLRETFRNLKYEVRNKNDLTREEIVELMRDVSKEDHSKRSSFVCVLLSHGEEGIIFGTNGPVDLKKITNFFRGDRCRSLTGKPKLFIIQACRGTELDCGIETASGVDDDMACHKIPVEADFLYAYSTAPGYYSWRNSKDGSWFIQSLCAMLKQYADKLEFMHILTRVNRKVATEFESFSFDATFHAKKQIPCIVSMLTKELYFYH
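assay system = Procaspase-3 D3A mutant | signal = absorbance at 405 nm, 0 and 120 min | times = 1 h preincubation plus 2 h reaction at 25 °C | repeats = single replicate | read-out = % activation between DMSO and enzyme-spiked controls | medium = Zinc-free HEPES saline buffer with Triton X-100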
FXN GAA850 act: activators of GAA850 frataxin (FXN) promoter. AID 540364. 0.56% of 360,000 active. activation, % at 6 µM. HEK293 lucGAA850 FXN promoter luciferase reporter, 24 h; percent of 10 µM SAHA response;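 active = activation above the average of all compounds screened plus 3 SD, cutoff fixed separately per campaign, cut at about 7.5% in these data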
HIF act: HIF pathway transcriptional activation; U2OS HRE-luciferase reporter, luminescence; normalized: DMSO 0%, desferrioxamine 100%; activation, % at 7.5 µM (by protocol); 0.32% of 300,000 active;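 active = mean activation of at least 10% of the iron chelator positive control signal, with at least half of replicates also reaching 10%; inconclusive = mean and replicate majority disagree about reaching 10%; inactive = mean and most replicates under 10%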
Neddyl block: cullin neddylation inhibition; P61081+Q13564; TR-FRET cullin neddylation, biochemical; inhibition, % at 25 µM; 0.58% of 360,000 active; AID 651699; in the data active = inhibition above about 36%
Calb FLC: C. albicans growth modulation with fluconazole; C. albicans CaCi-2 + fluconazole, Alamar Blue growth, 48 h; growth inhibition, % (concentration not given with the values); 0.57% of 300,000 active; AID 1979;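 active = growth inhibition above about 58% in most replicates, limit read from the data, passing the limit was not always enough; inconclusive = exactly half the replicates above a set limit; inactive = most replicates below a set limit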;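 also: all wells also contain fluconazole at 8 µg/ml as a sub-toxic cotreatment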
proCasp7 act: counter-screen for procaspase-3 activators: activators of human procaspase-7. recombinant procaspase-7, Ac-DEVD-pNA absorbance 405 nm; D23A/D198A/D206A triple mutant, cannot self-cleave; scale: DMSO 0, 5 µM enzyme 100. P55210. 0.093% of 330,000 active. activation, % at 8.5 µM;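 active = percent activation above the screen-wide mean plus 3 SD, cut at about 25% in these data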
Target sequence (P55210 whole entry D23A/D198A/D206A): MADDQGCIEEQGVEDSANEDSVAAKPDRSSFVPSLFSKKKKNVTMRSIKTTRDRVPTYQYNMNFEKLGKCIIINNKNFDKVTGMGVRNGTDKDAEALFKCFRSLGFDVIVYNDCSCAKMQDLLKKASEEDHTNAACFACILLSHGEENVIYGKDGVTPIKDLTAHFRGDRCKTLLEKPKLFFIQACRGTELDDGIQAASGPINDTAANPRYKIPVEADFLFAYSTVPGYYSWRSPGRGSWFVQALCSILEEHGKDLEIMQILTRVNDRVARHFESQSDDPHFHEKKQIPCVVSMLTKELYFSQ
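Detection: p-Nitroaniline absorbance at 405 nm, read at 0 and 120 min; system: Uncleavable procaspase-7 mutant enzyme; evaluation: % activation from two-timepoint absorbance difference, scaled to controls; times: 1 h enzyme–compound preincubation and 2 h substrate reaction, both 25 °C; buffer or medium: Zinc-free HEPES pH 7.4 with 300 mM NaCl, 0.01% Triton X-100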
Of the large screens only hits and unclear results are named; the others gave an inactive call.

Cn1c2ccccc2c2cc(/C=N/NC(=O)c3ccc(O)cc3O)ccc21	Neddyl block 68
O=C1CS/C(=N\C(=O)N2c3ccccc3Sc3ccccc32)N1	Calb FLC 95
Cc1cc(C(F)F)n2ncc(C(=O)N3CCc4ccccc4C3)c2n1	none
COC(=O)[C@]12CCCCC=C1N(CCc1ccc(OC)c(OC)c1)C(=O)[C@H](CC(=O)NCc1ccc(C)o1)C2	none (no result: procasp3 activ, FXN GAA850 act, HIF act, Calb FLC, proCasp7 act)
COCCn1c(=O)[nH]c(=O)c2cc(C(=O)c3cc(Cl)ccc3O)cnc21	Calb FLC 88.5
CCN(CCCCCN(C)C)Cc1cc2ccccc2o1	HIF act 684.5
Nc1[nH]c(C(=O)c2ccccc2)c(-c2ccccc2C(F)(F)F)c1C(=O)c1cccs1	none (no result: procasp3 activ, FXN GAA850 act, HIF act, Calb FLC, proCasp7 act)
Cc1cc(Cl)ccc1OCC(=O)N1CCCCC1	none
CCOC(=O)c1ccc(Nc2c(OCC)c(=O)c2=O)cc1	none
CCOC(=O)C1=C[C@@H](CC)N(S(=O)(=O)c2ccc(C)cc2)[C@H]1c1cccs1	none (no result: procasp3 activ, FXN GAA850 act, HIF act, Calb FLC, proCasp7 act)
Cc1cccc(C)c1N(Cc1ccccc1F)S(C)(=O)=O	none
CC(C)(C)c1ccc(OCCCC(=O)NNC(=O)c2ccccc2O)cc1	Calb FLC 80.6
N#CCCCc1cn(-c2nc3ccccc3s2)nn1	none (no result: procasp3 activ, FXN GAA850 act, HIF act, Calb FLC, proCasp7 act)
O=[N+]([O-])c1cccnc1S(=O)(=O)c1ccccc1	Calb FLC 92
O=C(NNc1ccc(Cl)cc1)c1c(F)cccc1Cl	Calb FLC 83
COc1ccccc1NC(=O)NNC(=O)c1cc2ccccc2cc1O	Calb FLC 86
Cc1cc(C)n2nc(CC#N)c(C#N)c2n1	none
CCOc1ccc(CCN2C(=S)N([C@@H](CC(C)C)CN3CCCC3CN3C(=S)NC[C@@H]3CC(C)C)C[C@@H]2Cc2ccccc2)cc1 (stereo partly drawn)	none (no result: procasp3 activ, HIF act, Calb FLC, proCasp7 act)
NC(=NCCCCCCN=C(N)/N=C(\N)Nc1ccc(Cl)cc1)/N=C(\N)Nc1ccc(Cl)cc1	Calb FLC 105.7
O=c1[nH]cnc2nc(-c3ccccc3)c(-c3ccccc3)nc12	Neddyl block 63
CC(CNC(=O)[C@@H](Cc1ccccc1)NC(=O)CC[C@H]1O[C@@H](n2ccc(=O)[nH]c2=O)[C@H](O)[C@@H]1O)c1ccccc1 (stereo partly drawn)	none (no result: procasp3 activ, FXN GAA850 act, HIF act, Calb FLC, proCasp7 act)
COc1ccc([C@@H]2[C@@H]3C(=O)N(C(C)(C)C)C(=O)[C@@H]3[C@]3(CC(C)C)C(=O)N(c4ccc(C(F)(F)F)cc4)C(=O)N23)cc1	none
CCOc1ccccc1N(C(=O)c1snc(C(N)=O)c1N)C(C(=O)NCc1ccccc1)c1ccc(O)cc1 (stereo not drawn)	Neddyl block 42 (not shown: procasp3 activ, proCasp7 act)
CCn1c(=S)[nH]c2scc(-c3cccs3)c2c1=O	Calb FLC 80 (no result: procasp3 activ, proCasp7 act)
O=[N+]([O-])c1ccc(NC(c2ccccc2)c2ccc3cccnc3c2O)cc1 (stereo not drawn)	none (no result: procasp3 activ, HIF act, Calb FLC, proCasp7 act)
O=C(Nc1nnc([C@@H]2O[C@H](CO)[C@@H](O)[C@H]2O)s1)Nc1ccccc1C(F)(F)F	none (no result: procasp3 activ, HIF act, Calb FLC, proCasp7 act)
CCCCn1c(N)c(N(CCOC)C(=O)CC2CCCCC2)c(=O)[nH]c1=O	none (no result: procasp3 activ, HIF act, Calb FLC, proCasp7 act)
Cc1ccc(C)c(-c2cc(C(=O)Nc3cccc(C(=O)O)c3)c3ccccc3n2)c1	HIF act 39.4
CCCCC[C@H](O)/C=C/[C@@H]1[C@@H](C/C=C\CCCC(=O)OC)[C@@H](O)C[C@H]1O	none (no result: Calb FLC)
CCCCN1C(=O)C(CC(=O)NCc2ccco2)CC(C(=O)N2CCCCCC2)=C1C (stereo not drawn)	none (no result: procasp3 activ, FXN GAA850 act, HIF act, Calb FLC, proCasp7 act)
CC1(C)COCN1S(=O)(=O)c1ccc(C(=O)Nc2nnc(-c3ccc(Cl)s3)o2)cc1	Calb FLC 79 (no result: FXN GAA850 act, Neddyl block)
O=C(N/N=C(\c1ccccc1)c1ccccn1)c1cccc([N+](=O)[O-])c1	HIF act 131, Calb FLC 113
CC1(C)Cc2c(C#N)c(SCCC#N)nc(N3CCOCC3)c2CO1	HIF act 35 (no result: procasp3 activ, proCasp7 act)
Cc1ccc(OCc2cc(C(=O)N(C)Cc3cnn(C)c3)no2)cc1C	none (no result: procasp3 activ, HIF act, Calb FLC, proCasp7 act)
O=C(O)c1ccccc1/C=N/NC(=O)c1cc(-c2ccco2)nc2ccccc12	Neddyl block 49
Cc1ccc(N(CC(O)Cn2c3ccccc3c3ccccc32)S(C)(=O)=O)cc1 (stereo not drawn)	none
C(=N\Nc1nc2ccccc2[nH]1)/c1cccc2cccnc12	HIF act 271
CCCn1cc(NC(=O)c2cc(-c3ccccc3)on2)cn1	HIF act 10
COc1ccc(NC(=O)c2cc([N+](=O)[O-])ccc2O)cc1	Calb FLC 83
CCCCCCCn1c2c(c(=N)c3c1CCC3)CCCC2	Calb FLC 94 (no result: procasp3 activ, proCasp7 act)
CCOC(=O)[C@]12CCC=C1N(Cc1ccc(Cl)cc1Cl)C(=O)[C@H](CC(=O)NCC1CCCCC1)C2	none (no result: procasp3 activ, FXN GAA850 act, HIF act, Calb FLC, proCasp7 act)
O=C(CCSc1nc2ccccc2s1)N/N=C/c1c(O)ccc2ccccc12	HIF act 11
CN(CCc1ccccc1)C(=O)c1cccc(NC(=O)Cc2cccc(NC(=O)C3CCCN(C(=O)c4ccccc4)C3)c2)c1 (stereo not drawn)	none (no result: procasp3 activ, HIF act, Calb FLC, proCasp7 act)
O=C(CSc1nc(-c2ccccc2Cl)ns1)c1ccc(Cl)cc1	none
O=C(Cc1ccccc1)N/N=C/c1cc(Br)cc(Cl)c1O	Calb FLC 114 (not shown: Neddyl block)
CC(=O)c1cccc(NS(=O)(=O)c2ccc(N/C=C/C(=O)c3ccc(F)cc3)cc2)c1	none
O=C(COc1ccc(Cl)cc1Cl)NC(=O)NC1CCCC1	none (no result: procasp3 activ, HIF act, Calb FLC, proCasp7 act)
Cc1ccc(C)c(-c2cc(C(=O)Nc3cccnc3)c3ccccc3n2)c1	none
COc1cc(/C=N/NC(=O)c2sc3nc(C)cc(C)c3c2N)ccc1O	Neddyl block 42
CCNC(C(=O)c1c[nH]c2c(CC)cccc12)c1ccccc1 (stereo not drawn)	none
CCCCC(=O)Nc1ncc([N+](=O)[O-])s1	Calb FLC 83 (no result: HIF act)
NC(=S)n1[nH]c(-c2ccc([N+](=O)[O-])cc2)c(N=Nc2cccc([N+](=O)[O-])c2)c1=O	Calb FLC 100 (no result: procasp3 activ, proCasp7 act)
Cc1cc(C)n(CCC(=O)N/N=C/c2c(O)ccc3ccccc23)n1	HIF act 17
O=C(COc1ccc2ccc(=O)oc2c1)Nc1ccc(CCO)cc1	none
Cc1cc(C)c2c(N)c(C(=O)Nc3ccccc3F)sc2n1	HIF act 30 (not shown: Neddyl block)
Cc1cc(NC(c2cccnc2)c2ccc3cccnc3c2O)no1 (stereo not drawn)	HIF act 22
OC(c1ccc(F)cc1)c1nc(-c2cncnc2)cs1 (stereo not drawn)	none (no result: procasp3 activ, HIF act, Calb FLC, proCasp7 act)
COc1ccc(NC(=O)C2(C)CCN2CCOc2ccc(C)cc2)cc1OC (stereo not drawn)	none (no result: procasp3 activ, HIF act, Calb FLC, proCasp7 act)
CC(=O)c1cccc(NS(=O)(=O)c2ccc(-c3cc(C)no3)s2)c1	HIF act 44
COC(=O)c1[nH]c2cccc(OC)c2c1NC(=O)CN1CCN(c2cccc(OC)c2)C(C)C1 (stereo not drawn)	Neddyl block 48, Calb FLC inconclusive
c1ccc2nc(-c3ccc4c(c3)OCO4)ccc2c1	none (not shown: Neddyl block)
CC(Oc1ccc2ccc(=O)oc2c1)C(=O)NCCN1CCOCC1 (stereo not drawn)	HIF act 60.5
